{"source": "PubChem BioAssay AID1217", "about": "(Sanford-Burnham Center for Chemical Genomics, 2008)", "note": "In all, about 190,000 compounds went through this assay and about 1,300 (0.68%) were called active.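 Rule for the calls: active = primary screen inhibition at 20 µM above a set limit (cut at about 50% in these data); inactive = the rest.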 The full list was thinned out, with actives kept by preference.", "data": [{"tested_on": "diaphorase (Clostridium kluyveri)", "test": "diaphorase inhibitors and chemical oxidizers, primary screen, counter-screen for diaphorase-coupled primary assays, biochemical, uHTS, resorufin fluorescence (AID 1217)", "conditions": "diaphorase resazurin-to-resorufin fluorescence, NADH, 16 min; at 20 µM; stronger effect = higher value; bacterial (C. kluyveri) enzyme, not human", "summary_of_the_method": "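Benchmarks: positive control wells lacking NADH, neutral wells with DMSO only. System: bacterial diaphorase enzyme (C. kluyveri). Input: 0.14 U/mL diaphorase, enzyme working solution. Detection: resorufin fluorescence, excitation 544 nm, emission 590 nm. Times: 16-min room-temperature incubation before reading.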", "values": [{"smiles": "CCc1ccc(C2C(C#N)=C(N)Oc3n[nH]c(CC(=O)OC)c32)cc1", "note": "(stereo not given)", "inhibition": "4% (inactive)"}, {"smiles": "COc1ccc(C(=O)N/N=c2\\oc3ccccc3cc2C(N)=O)cc1", "inhibition": "75.5% (active)"}, {"smiles": "CCCc1[nH]nc2c1C(c1c(C)nn(-c3ccccc3)c1Cl)C(C#N)=C(N)O2", "note": "(stereo not given)", "inhibition": "26.8% (inactive)"}, {"smiles": "Cc1cccc(N2CCC(NCc3c(C(=O)N4CCCCC4)nc4c(C)cccn34)CC2)c1", "inhibition": "-5.4% (inactive)"}, {"smiles": "COc1ccc(OC)c(Nc2nc(-c3ccc(O)c(O)c3)cs2)c1", "inhibition": "57.4% (active)"}, {"smiles": "CC(=O)c1ccc(N2CCN(CC(=O)Nc3ccccc3N3CCOCC3)CC2)cc1", "inhibition": "4% (inactive)"}, {"smiles": "O=C(Nc1ccccc1-c1ccccc1)c1cccs1", "inhibition": "7.8% (inactive)"}, {"smiles": "O=C(CSc1ccc2nnc(-c3ccccc3)n2n1)N1CCCc2ccccc21", "inhibition": "56.2% (active)"}, {"smiles": "COc1ccc(-c2cc(C3CCN(c4ncccc4[N+](=O)[O-])CC3)[nH]n2)cc1", "inhibition": "52.2% (active)"}, {"smiles": "O=C1OCC2=C1C(c1ccccc1)CC(=O)N2c1cccc(F)c1", "note": "(stereo not given)", "inhibition": "-4.2% (inactive)"}, {"smiles": "COc1ccc2c(c1)C(C)=CC(C)(C)N2C(=O)CNCc1ccc2c(c1)OCO2", "inhibition": "34.2% (inactive)"}, {"smiles": "Fc1ccccc1N=C1Nc2cccc3cccc1c23", "inhibition": "12.1% (inactive)"}, {"smiles": "Cc1nn2c3ccccc3nc2n(C)c1=O", "inhibition": "15.5% (inactive)"}, {"smiles": "c1ccc(C2=Nc3cccc4cccc(c34)N2)cc1", "inhibition": "27% (inactive)"}, {"smiles": "S=C(Cc1ccc(Cl)cc1)N1CCOCC1", "inhibition": "-0.3% (inactive)"}, {"smiles": "COc1cccc(CNn2cn[nH]c2=S)c1OCc1ccccc1", "inhibition": "79.8% (active)"}, {"smiles": "COc1ccc(CCn2c(=N)c(C(=O)NCc3ccco3)cc3c(=O)n4cccc(C)c4nc32)cc1", "inhibition": "8.1% (inactive)"}, {"smiles": "Cc1csc(NC(=O)NC2(C(F)(F)F)Oc3ccccc3O2)n1", "inhibition": "38.6% (inactive)"}, {"smiles": "COc1ccc(CNC(=O)CN(Cc2ccc(Cl)cc2)S(C)(=O)=O)cc1", "inhibition": "12.3% (inactive)"}, {"smiles": "Cc1cc(-c2csc(N)n2)c(C)n1-c1ccccc1", "inhibition": "19.9% (inactive)"}, {"smiles": "Cc1ccc(CNC(=O)Cn2c(=O)c3sccc3n(Cc3cccc([N+](=O)[O-])c3)c2=O)cc1", "inhibition": "-2.4% (inactive)"}, {"smiles": "COc1ccccc1Oc1ccc(S(=O)(=O)Nc2cccnc2)cc1", "inhibition": "9.6% (inactive)"}, {"smiles": "CCc1ccc(NC2Nc3cc(C)nn3S2)cc1", "note": "(stereo not given)", "inhibition": "8.9% (inactive)"}, {"smiles": "CC(=O)Nc1ccc(S(=O)(=O)NC(C)C(=O)OCC(=O)NC2CCCC2)cc1", "note": "(stereo not given)", "inhibition": "6.2% (inactive)"}, {"smiles": "Brc1cc(/C=N/n2cnnc2)oc1Br", "inhibition": "-5.6% (inactive)"}, {"smiles": "O=C(OCC(=O)N1CCOCC1)c1ccc(N2CCOCC2)c([N+](=O)[O-])c1", "inhibition": "3.6% (inactive)"}, {"smiles": "O=C(Cc1ccc(-n2c(=O)[nH]c3ccccc3c2=O)cc1)N1CCN(c2cccc(Cl)c2)CC1", "inhibition": "19.4% (inactive)"}, {"smiles": "O=C(N/N=C/c1ccc(O)c(O)c1)C1c2ccccc2Oc2ccccc21", "inhibition": "37.6% (inactive)"}, {"smiles": "Cc1cc2c(cc1C)[n+](C)cn2CC(O)COCC1CC=CCC1", "note": "(stereo not given)", "inhibition": "1.5% (inactive)"}, {"smiles": "CCN(C(=O)COC(=O)c1ccc(COc2ccc3c(C)cc(=O)oc3c2)cc1)C1CCS(=O)(=O)C1", "note": "(stereo not given)", "inhibition": "0.7% (inactive)"}, {"smiles": "C/C(=C\\c1ccco1)C1Nc2cccc3cccc(c23)N1", "inhibition": "69.5% (active)"}, {"smiles": "CCOc1ccc(-n2c(O)c(/C=N/c3ccnn3Cc3ccncc3)c3ccccc3c2=O)cc1", "inhibition": "-12.9% (inactive)"}, {"smiles": "O=C(COC(=O)/C=C/c1cccc(Cl)c1)NCCc1ccccc1", "inhibition": "8% (inactive)"}, {"smiles": "Cn1c2ccccc2c(=O)c2c(O)cccc21", "inhibition": "-1% (inactive)"}, {"smiles": "CCOc1ccc(CN2CCN(Cc3ccc(C)o3)CC2CCO)cc1", "note": "(stereo not given)", "inhibition": "-6.4% (inactive)"}, {"smiles": "COc1ccc(S(=O)(=O)Nc2ccc(O)c(Sc3nc4ccccc4s3)c2)cc1", "inhibition": "24.7% (inactive)"}, {"smiles": "O=C(/C=C/c1ccc(F)cc1)NCCNC(=O)/C=C/c1ccc(F)cc1", "inhibition": "3.6% (inactive)"}, {"smiles": "CC(/C=N/NC(=O)c1cc(-c2ccc3ccccc3c2)n[nH]1)=C\\c1ccco1", "inhibition": "5.2% (inactive)"}, {"smiles": "CC(C)(C)NC(=O)COc1ccc(CNc2ccc3[nH]c(=O)[nH]c3c2)cc1", "inhibition": "54.2% (active)"}, {"smiles": "Cc1ccc(/C=N\\n2c(-c3ccccc3)n[nH]c2=S)s1", "inhibition": "19.9% (inactive)"}, {"smiles": "Oc1ccccc1/C=N/n1c(-c2cccs2)n[nH]c1=S", "inhibition": "35.3% (inactive)"}, {"smiles": "Cc1cccc(OP(=O)(Nc2c(C)n(C)n(-c3ccccc3)c2=O)Oc2cccc(C)c2)c1", "inhibition": "14.1% (inactive)"}, {"smiles": "COCCCNC(=S)NC(=O)c1ccc([N+](=O)[O-])cc1", "inhibition": "9.4% (inactive)"}, {"smiles": "COCCNC(=O)Nc1ccc2nc(-c3ccco3)c(-c3ccco3)nc2c1", "inhibition": "70.2% (active)"}, {"smiles": "CC(C)(C)C1CCC(C(=O)Nc2cccnc2)CC1", "note": "(stereo not given)", "inhibition": "6.1% (inactive)"}, {"smiles": "c1coc(-c2nc3nc4ccccc4n3nc2-c2ccco2)c1", "inhibition": "57.8% (active)"}, {"smiles": "O=[N+]([O-])c1c(NCCO)cc(Sc2nc3ccccc3s2)c2nonc12", "inhibition": "58% (active)"}, {"smiles": "CCCn1c(SCC(=O)N2CCc3ccccc32)nnc1-c1ccncc1", "inhibition": "6.2% (inactive)"}, {"smiles": "CCN(CC)CCN(C(=O)c1cccc([N+](=O)[O-])c1)c1nc2ccc(OC)cc2s1", "inhibition": "9.6% (inactive)"}, {"smiles": "COc1cccc(NC(=S)N(Cc2ccc(C)cc2)Cc2ccccn2)c1", "inhibition": "3.1% (inactive)"}, {"smiles": "O=C(/C=C/c1ccc(F)cc1)NC(=S)NNC(=O)c1cccnc1", "inhibition": "67.6% (active)"}, {"smiles": "COc1cccc(NC(=O)c2ccc(S(=O)(=O)N(C)C)cc2)c1", "inhibition": "5.6% (inactive)"}, {"smiles": "CCN(CC)c1ccc2cc(C(N)=O)/c(=N\\NC(=O)c3ccncc3)oc2c1", "inhibition": "25% (inactive)"}, {"smiles": "COc1ccc(NC(=O)Nc2ccc3nc(C)c(C)nc3c2)cc1", "inhibition": "13.6% (inactive)"}, {"smiles": "N#Cc1c(-c2ccc(F)cc2)cc(C2CC2)nc1SCC(=O)c1cccs1", "inhibition": "12.8% (inactive)"}, {"smiles": "Cc1cc(C)cc(OCc2nnc(SCC(=O)Nc3ccccc3)o2)c1", "inhibition": "8.2% (inactive)"}, {"smiles": "COc1ccc(Nc2nc(N)nc(CSC(=S)N3CCC(C)CC3)n2)cc1", "inhibition": "28.1% (inactive)"}, {"smiles": "CCOC(=O)C1CCN(C(=O)C2(NC(=O)Nc3cccc(F)c3)CCCCC2)CC1", "inhibition": "-16.4% (inactive)"}, {"smiles": "c1cnn(-c2cc(N3CCOCC3)ncn2)c1", "inhibition": "15.6% (inactive)"}, {"smiles": "CC(C)(C)N(CC#CCC(O)(c1ccccc1)C1CCCC1)CCO", "note": "(stereo not given)", "inhibition": "57.2% (active)"}, {"smiles": "COCCn1nnnc1C(c1cc2ccc(OC)cc2[nH]c1=O)N1CCc2ccccc2C1", "note": "(stereo not given)", "inhibition": "52.1% (active)"}, {"smiles": "Cc1ccc(NC(=O)c2sccc2C)cc1[N+](=O)[O-]", "inhibition": "12.8% (inactive)"}, {"smiles": "Cc1nc(-c2ccccc2)sc1C(=O)/C=C/c1ccccc1", "inhibition": "13.8% (inactive)"}, {"smiles": "CN(C)c1nc(-c2cccnc2)nc(-c2ccc(Cl)cc2)c1C#N", "inhibition": "-10.7% (inactive)"}, {"smiles": "Cc1ccc(NC(=O)CSc2nnc(COc3ccccc3C)o2)cc1", "inhibition": "55.6% (active)"}, {"smiles": "CCN1C(=O)c2cccc3c(N)ccc1c23", "inhibition": "57.3% (active)"}, {"smiles": "CCOc1ccccc1Nc1ccc(C(=O)O)cc1[N+](=O)[O-]", "inhibition": "9.2% (inactive)"}, {"smiles": "Cc1cccc(NC(=O)Nc2ccc3c(c2)OCO3)n1", "inhibition": "18.3% (inactive)"}, {"smiles": "O=C(CSc1nnc(-c2cccnc2)n1Cc1ccco1)c1ccc(Cl)c(Cl)c1", "inhibition": "4% (inactive)"}, {"smiles": "O=C(CSc1nnc(-c2cccnc2)n1Cc1ccco1)c1ccc(Cl)cc1", "inhibition": "16.4% (inactive)"}, {"smiles": "CC(/C=N/NC(=O)c1ccncc1)=C\\c1ccco1", "inhibition": "5.5% (inactive)"}, {"smiles": "S=C(Nc1ccc2c(c1)OCO2)N1CCCC1", "inhibition": "3.4% (inactive)"}, {"smiles": "CCCCCC(=O)Nc1ccc(C(=O)N/N=C/c2ccc([N+](=O)[O-])cc2)cc1", "inhibition": "4.9% (inactive)"}, {"smiles": "COc1cc(/C=N/n2c(C)n[nH]c2=S)ccc1OCc1ccccc1", "inhibition": "32% (inactive)"}, {"smiles": "O=S(=O)(Nc1ccc2cn[nH]c2c1)c1ccccc1", "inhibition": "6.9% (inactive)"}, {"smiles": "Cc1ccc(C)c(-n2cc(CN3CCN(C(=O)c4ncn[nH]4)CC3)c(-c3ccccc3)n2)c1", "inhibition": "13.7% (inactive)"}, {"smiles": "Cc1noc(/C=C/c2ccco2)c1S(=O)(=O)N1CCC(C(=O)Nc2ccc(Cl)cn2)CC1", "inhibition": "14.1% (inactive)"}, {"smiles": "CCC(C)(C)N=C(NC#N)Nc1cccnc1", "inhibition": "59.6% (active)"}, {"smiles": "CC(C)(C)NC(=O)C(=O)NN=C1CCCCCCC1", "inhibition": "3.8% (inactive)"}, {"smiles": "O=C(C(Cl)Cl)N1CCN(c2ccccn2)CC1", "inhibition": "3% (inactive)"}, {"smiles": "CCOc1ccc(-n2c(O)c(/C=N/Nc3nc(C)cc(C)n3)c3ccccc3c2=O)cc1", "inhibition": "-1.1% (inactive)"}, {"smiles": "C/C(=N\\NC(=O)OC(C)(C)C)c1ccc[nH]1", "inhibition": "1.8% (inactive)"}, {"smiles": "Cc1nc(-c2ccccc2)cn2c1nc1ccccc12", "inhibition": "16% (inactive)"}, {"smiles": "OCCC1CN(Cc2cccn2-c2nccs2)CCN1CCc1ccccc1", "note": "(stereo not given)", "inhibition": "18.5% (inactive)"}, {"smiles": "COc1ccc(NS(=O)(=O)c2cc(NC(=O)CC(=O)c3ccc([N+](=O)[O-])cc3)ccc2C)cc1", "inhibition": "-19.9% (inactive)"}, {"smiles": "Cc1ccnc(-n2sc3ccccc3c2=O)n1", "inhibition": "57% (active)"}, {"smiles": "Cc1nccn1CC(=O)N/N=C/c1ccc(O)c(O)c1", "inhibition": "50.4% (active)"}, {"smiles": "C/C(=N\\Nc1ccc([N+](=O)[O-])cc1)c1ccc(-n2nncc2C(C)(C)C)cc1", "inhibition": "5% (inactive)"}, {"smiles": "NC(=O)Cc1ccc2sc(-c3ccccc3)nc2c1", "inhibition": "12.5% (inactive)"}, {"smiles": "COc1cccc(C(=O)Oc2cc(C)[nH]c(=O)c2[N+](=O)[O-])c1", "inhibition": "15.4% (inactive)"}, {"smiles": "COc1ccc(/C=C(\\NC(=O)c2ccc(OC)c(OC)c2)C(=O)NCCc2c[nH]c3ccccc23)cc1", "inhibition": "13.6% (inactive)"}, {"smiles": "Cc1nn(C)c(Oc2ccccc2)c1[N+](=O)[O-]", "inhibition": "13.6% (inactive)"}, {"smiles": "O=C(CCN1C(=O)c2ccccc2C1=O)NCCCn1ccnc1", "inhibition": "-0.3% (inactive)"}, {"smiles": "CN(CCc1cn[nH]c1)C(=O)CC1C(=O)NCCN1Cc1cccc(Oc2ccccc2)c1", "note": "(stereo not given)", "inhibition": "8.5% (inactive)"}, {"smiles": "Cn1c(SCC(=O)N2CCCc3ccccc32)nc2ccccc2c1=O", "inhibition": "5.1% (inactive)"}]}]}
